Each block holds one compound with its values, some of them ahead of it.
Tests used:
Staphylococcus aureus [1] = assay: Antimicrobial activity against Staphylococcus aureus MTCC 96 assessed as growth inhibition after 24 hrs by agar well diffusion method; format: functional; settings: MTCC 96, 24 h
Bacillus subtilis [2] = assay: Antimicrobial activity against Bacillus subtilis MTCC 121 assessed as growth inhibition after 24 hrs by agar well diffusion method; format: functional; settings: MTCC 121, 24 h
Staphylococcus aureus [3] = assay: Antimicrobial activity against Staphylococcus aureus MLS16 MTCC 2940 assessed as growth inhibition after 24 hrs by agar well diffusion method; format: functional; settings: MLS16 MTCC 2940, 24 h
Micrococcus luteus [4] = assay: Antimicrobial activity against Micrococcus luteus MTCC 2470 assessed as growth inhibition after 24 hrs by agar well diffusion method; format: functional; settings: MTCC 2470, 24 h
Raoultella planticola [5] = assay: Antimicrobial activity against Klebsiella planticola MTCC 530 assessed as growth inhibition after 24 hrs by agar well diffusion method; format: functional; settings: MTCC 530, 24 h
Escherichia coli [6] = assay: Antimicrobial activity against Escherichia coli MTCC 739 assessed as growth inhibition after 24 hrs by agar well diffusion method; format: functional; settings: MTCC 739, 24 h
Pseudomonas aeruginosa = assay: Antimicrobial activity against Pseudomonas aeruginosa MTCC 2453 assessed as growth inhibition after 24 hrs by agar well diffusion method; format: functional; settings: MTCC 2453, 24 h
Candida albicans [7] = assay: Antimicrobial activity against Candida albicans MTCC 3017 assessed as growth inhibition after 24 hrs by agar well diffusion method; format: functional; settings: MTCC 3017, 24 h
Candida albicans [8] = assay: Antimicrobial activity against Candida albicans MTCC 183 assessed as growth inhibition after 24 hrs by agar well diffusion method; format: functional; settings: MTCC 183, 24 h
Candida albicans [9] = assay: Antimicrobial activity against Candida albicans MTCC 227 assessed as growth inhibition after 24 hrs by agar well diffusion method; format: functional; settings: MTCC 227, 24 h
Candida albicans [10] = assay: Antimicrobial activity against Candida albicans MTCC 854 assessed as growth inhibition after 24 hrs by agar well diffusion method; format: functional; settings: MTCC 854, 24 h
Candida albicans [11] = assay: Antimicrobial activity against Candida albicans MTCC 1637 assessed as growth inhibition after 24 hrs by agar well diffusion method; format: functional; settings: MTCC 1637, 24 h
Candida albicans [12] = assay: Antimicrobial activity against Candida albicans MTCC 3018 assessed as growth inhibition after 24 hrs by agar well diffusion method; format: functional; settings: MTCC 3018, 24 h
Candida albicans [13] = assay: Antimicrobial activity against Candida albicans MTCC 3958 assessed as growth inhibition after 24 hrs by agar well diffusion method; format: functional; settings: MTCC 3958, 24 h
Candida albicans [14] = assay: Antimicrobial activity against Candida albicans MTCC 4748 assessed as growth inhibition after 24 hrs by agar well diffusion method; format: functional; settings: MTCC 4748, 24 h
Candida albicans [15] = assay: Antimicrobial activity against Candida albicans MTCC 7315 assessed as growth inhibition after 24 hrs by agar well diffusion method; format: functional; settings: MTCC 7315, 24 h
Candida parapsilosis [16] = assay: Antimicrobial activity against Candida parapsilosis MTCC 1744 assessed as growth inhibition after 24 hrs by agar well diffusion method; format: functional; settings: Lodderomyces parapsilosis, MTCC 1744, 24 h
[Candida] aaseri [17] = Antimicrobial activity against Candida aaseri MTCC 1962 assessed as growth inhibition after 24 hrs by agar well diffusion method; format: functional; settings: Yamadazyma aaseri, MTCC 1962, 24 h
Nakaseomyces glabratus [18] = assay: Antimicrobial activity against Candida glabrata MTCC 3019 assessed as growth inhibition after 24 hrs by agar well diffusion method; format: functional; settings: MTCC 3019, 24 h
Pichia kudriavzevii [19] = assay: Antimicrobial activity against Candida krusei MTCC 3020 assessed as growth inhibition after 24 hrs by agar well diffusion method; format: functional; settings: MTCC 3020, 24 h
Pichia sporocuriosa [20] = assay: Antimicrobial activity against Issatchenkia hanoiensis MTCC 4755 assessed as growth inhibition after 24 hrs by agar well diffusion method; format: functional; settings: MTCC 4755, 24 h
Staphylococcus aureus [21] = assay: Bactericidal activity against Staphylococcus aureus MTCC 96 after 24 hrs by serial dilution method; format: functional; settings: MTCC 96, 24 h
Bacillus subtilis [22] = assay: Bactericidal activity against Bacillus subtilis MTCC 121 after 24 hrs by serial dilution method; format: functional; settings: MTCC 121, 24 h
Staphylococcus aureus [23] = assay: Bactericidal activity against Staphylococcus aureus MLS16 MTCC 2940 after 24 hrs by serial dilution method; format: functional; settings: MLS16 MTCC 2940, 24 h
Micrococcus luteus [24] = assay: Bactericidal activity against Micrococcus luteus MTCC 2470 after 24 hrs by serial dilution method; format: functional; settings: MTCC 2470, 24 h
Raoultella planticola [25] = assay: Bactericidal activity against Klebsiella planticola MTCC 530 after 24 hrs by serial dilution method; format: functional; settings: MTCC 530, 24 h
Escherichia coli [26] = assay: Bactericidal activity against Escherichia coli MTCC 739 after 24 hrs by serial dilution method; format: functional; settings: MTCC 739, 24 h
Candida albicans [27] = assay: Fungicidal activity against Candida albicans MTCC 3017 after 24 hrs by serial dilution method; format: functional; settings: MTCC 3017, 24 h
Candida albicans [28] = assay: Fungicidal activity against Candida albicans MTCC 183 after 24 hrs by serial dilution method; format: functional; settings: MTCC 183, 24 h
Candida albicans [29] = assay: Fungicidal activity against Candida albicans MTCC 227 after 24 hrs by serial dilution method; format: functional; settings: MTCC 227, 24 h
Candida albicans [30] = assay: Fungicidal activity against Candida albicans MTCC 854 after 24 hrs by serial dilution method; format: functional; settings: MTCC 854, 24 h
Candida albicans [31] = assay: Fungicidal activity against Candida albicans MTCC 1637 after 24 hrs by serial dilution method; format: functional; settings: MTCC 1637, 24 h
Candida albicans [32] = assay: Fungicidal activity against Candida albicans MTCC 3018 after 24 hrs by serial dilution method; format: functional; settings: MTCC 3018, 24 h
Candida albicans [33] = assay: Fungicidal activity against Candida albicans MTCC 3958 after 24 hrs by serial dilution method; format: functional; settings: MTCC 3958, 24 h
Candida albicans [34] = assay: Fungicidal activity against Candida albicans MTCC 4748 after 24 hrs by serial dilution method; format: functional; settings: MTCC 4748, 24 h
Candida albicans [35] = assay: Fungicidal activity against Candida albicans MTCC 7315 after 24 hrs by serial dilution method; format: functional; settings: MTCC 7315, 24 h
Candida parapsilosis [36] = assay: Fungicidal activity against Candida parapsilosis MTCC 1744 after 24 hrs by serial dilution method; format: functional; settings: Lodderomyces parapsilosis, MTCC 1744, 24 h
[Candida] aaseri [37] = Fungicidal activity against Candida aaseri MTCC 1962 after 24 hrs by serial dilution method; format: functional; settings: Yamadazyma aaseri, MTCC 1962, 24 h
Nakaseomyces glabratus [38] = assay: Fungicidal activity against Candida glabrata MTCC 3019 after 24 hrs by serial dilution method; format: functional; settings: MTCC 3019, 24 h
Pichia kudriavzevii [39] = assay: Fungicidal activity against Candida krusei MTCC 3020 after 24 hrs by serial dilution method; format: functional; settings: MTCC 3020, 24 h
Pichia sporocuriosa [40] = assay: Fungicidal activity against Issatchenkia hanoiensis MTCC 4755 after 24 hrs by serial dilution method; format: functional; settings: MTCC 4755, 24 h
Staphylococcus aureus [41] = assay: Antibiofilm activity against Staphylococcus aureus MTCC 96 after 24 hrs by crystal violet staining based assay; format: functional, organism-based; settings: MTCC 96, 24 h
Summary of the method: (§1)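 Biofilm inhibition tested for amine esters and esterquats. IC50 values (µg/mL) are the mean of three determinations, with ciprofloxacin as reference.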

Bacillus subtilis [42] = assay: Antibiofilm activity against Bacillus subtilis MTCC 121 after 24 hrs by crystal violet staining based assay; format: functional, organism-based; settings: MTCC 121, 24 h; summary of the method: as §1
Staphylococcus aureus [43] = assay: Antibiofilm activity against Staphylococcus aureus MLS16 MTCC 2940 after 24 hrs by crystal violet staining based assay; format: functional, organism-based; settings: MLS16 MTCC 2940, 24 h; summary of the method: as §1
Micrococcus luteus [44] = assay: Antibiofilm activity against Micrococcus luteus MTCC 2470 after 24 hrs by crystal violet staining based assay; format: functional, organism-based; settings: MTCC 2470, 24 h; summary of the method: as §1

MIC (Staphylococcus aureus [1]): 3.9 mg/L
MIC (Bacillus subtilis [2]): 7.8 mg/L
MIC (Staphylococcus aureus [3]): 7.8 mg/L
MIC (Micrococcus luteus [4]): 3.9 mg/L
MIC (Escherichia coli [6]): 31.2 mg/L
MIC (Pseudomonas aeruginosa): > 125 mg/L
MIC (Candida albicans [7]): 15.6 mg/L
MIC (Candida albicans [8]): 15.6 mg/L
MIC (Candida albicans [9]): 31.2 mg/L
MIC (Candida albicans [10]): 15.6 mg/L
MIC (Candida albicans [11]): 31.2 mg/L
MIC (Candida albicans [12]): 15.6 mg/L
MIC (Candida albicans [13]): 31.2 mg/L
MIC (Candida albicans [14]): 15.6 mg/L
MIC (Candida albicans [15]): 15.6 mg/L
MIC (Candida parapsilosis [16]): 15.6 mg/L
MIC ([Candida] aaseri [17]): 31.2 mg/L
MIC (Nakaseomyces glabratus [18]): 15.6 mg/L
MIC (Pichia kudriavzevii [19]): 15.6 mg/L
MIC (Pichia sporocuriosa [20]): 15.6 mg/L
IC50 (Staphylococcus aureus [41]): 2.5 mg/L
IC50 (Bacillus subtilis [42]): 4.8 mg/L
IC50 (Staphylococcus aureus [43]): 3.2 mg/L
IC50 (Micrococcus luteus [44]): 2.1 mg/L
SMILES: CCCCCC[N+](C)(C)CCCCCCCCCCC(=O)OC.[Cl-]
MIC (Raoultella planticola [5]): 15.6 mg/L
MBC (Staphylococcus aureus [21]): 7.8 mg/L
MBC (Bacillus subtilis [22]): 7.8 mg/L
MBC (Staphylococcus aureus [23]): 15.6 mg/L
MBC (Micrococcus luteus [24]): 7.8 mg/L
MBC (Raoultella planticola [25]): 31.2 mg/L
MBC (Escherichia coli [26]): 62.5 mg/L
MFC (Candida albicans [27]): 31.2 mg/L
MFC (Candida albicans [28]): 31.2 mg/L
MFC (Candida albicans [29]): 62.5 mg/L
MFC (Candida albicans [30]): 31.2 mg/L
MFC (Candida albicans [31]): 62.5 mg/L
MFC (Candida albicans [32]): 31.2 mg/L
MFC (Candida albicans [33]): 31.2 mg/L
MFC (Candida albicans [34]): 15.6 mg/L
MFC (Candida albicans [35]): 15.6 mg/L
MFC (Candida parapsilosis [36]): 31.2 mg/L
MFC ([Candida] aaseri [37]): 62.5 mg/L
MFC (Nakaseomyces glabratus [38]): 31.2 mg/L
MFC (Pichia kudriavzevii [39]): 31.2 mg/L
MFC (Pichia sporocuriosa [40]): 31.2 mg/L

MIC (Staphylococcus aureus [1]): > 125 mg/L
MIC (Bacillus subtilis [2]): > 125 mg/L
MIC (Staphylococcus aureus [3]): > 125 mg/L
MIC (Micrococcus luteus [4]): > 125 mg/L
MIC (Escherichia coli [6]): > 125 mg/L
MIC (Pseudomonas aeruginosa): > 125 mg/L
MIC (Candida albicans [7]): > 125 mg/L
SMILES: CCCCCCCCCCCCN(CCCCCCCCCCC(=O)OC)CCCCCCCCCCC(=O)OC
MIC (Raoultella planticola [5]): > 125 mg/L
MBC (Staphylococcus aureus [21]): > 125 mg/L
MBC (Bacillus subtilis [22]): > 125 mg/L
MBC (Staphylococcus aureus [23]): > 125 mg/L
MBC (Micrococcus luteus [24]): > 125 mg/L
MBC (Raoultella planticola [25]): > 125 mg/L
MBC (Escherichia coli [26]): > 125 mg/L

MIC (Staphylococcus aureus [1]): > 125 mg/L
MIC (Bacillus subtilis [2]): > 125 mg/L
MIC (Staphylococcus aureus [3]): > 125 mg/L
MIC (Micrococcus luteus [4]): > 125 mg/L
MIC (Escherichia coli [6]): > 125 mg/L
MIC (Pseudomonas aeruginosa): > 125 mg/L
MIC (Candida albicans [7]): > 125 mg/L
SMILES: CCCCCCCCCCCCCCCCCC[N+](C)(C)CCCCCCCCCCC(=O)OC.[Cl-]
MIC (Raoultella planticola [5]): > 125 mg/L
MBC (Staphylococcus aureus [21]): > 125 mg/L
MBC (Bacillus subtilis [22]): > 125 mg/L
MBC (Staphylococcus aureus [23]): > 125 mg/L
MBC (Micrococcus luteus [24]): > 125 mg/L
MBC (Raoultella planticola [25]): > 125 mg/L
MBC (Escherichia coli [26]): > 125 mg/L

From ChEMBL document CHEMBL3784971, “Synthesis, characterization, antimicrobial and biofilm inhibitory studies of new esterquats” (Bioorg Med Chem Lett, 2016)
